Experimental data: PubChem BioAssay AID493090 (Southern Research Specialized Biocontainment Screening …, 2011)
Activity calls are given as the source filed them.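 Rule for the calls: active = cell viability under 70% at any tested concentration, a measure not printed in our tables; inactive = the rest.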

Test system: HEp-2 viability, luminescence cytotoxicity counter-screen
Test: HEp-2 cell cytotoxicity, dose response, cytotoxicity control for RSV inhibitor project, synthesized compounds, set 5 (AID 493090)
Method in brief: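 System – HEp-2 human cell line, uninfected, for cytotoxicity · Input – 10,595 HEp-2 cells per well · Buffer or medium – DMEM/F12 assay medium with 0.5% DMSO final · Compound – 8 points, 1:2 steps, 0.39–50 µM · Times – 6 d compound exposure, 37 °C · Signal – CellTiter-Glo luminescence · Evaluation – % viability vs cell controls, CC50 from constrained four-parameter fit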

With `Cc1ncccc1NC(=O)[C@@H]1CCCN1S(=O)(=O)c1cccc2cccnc12` as the compound, how does the CC50 read?
Its CC50 is > 50 µM (inactive).

Which CC50 does the source give for `CC(=O)c1ccccc1NC(=O)[C@@H]1CCCN1S(=O)(=O)c1cccc2cccnc12` here?
The CC50 was > 50 µM (inactive).

For `CCOC(=O)c1ccc2[nH]c3c(c2c1)CN(C)CC3`, which CC50 is on record?
Its CC50 is > 50 µM (inactive).

How did the CC50 turn out when `COCCCNC(=O)c1ccc(Cn2c(=O)c3ccccc3n(Cc3ccc(C)cc3)c2=O)cc1` was run?
The CC50 was > 50 µM (inactive).
